In the library only some 2.6% were active in any assay of this set; here they are far more common.
T cell HTS: modulators of CD8 T cell-vesicle binding, primary screen, mouse 2C CD8+ T cells, flow cytometry; response (vesicle binding), % at 7 µM; actives 0.068% (n = 330,000); 2C CD8+ T cell-vesicle binding; stronger effect = lower value;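 active means response, share of CD8 T cells binding vesicles, and their 90th percentile fluorescence all below set limits, cut at about 80% in these data, passing the limit was not always enough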;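 further: values below 100% mean blocked vesicle binding to the CD8+ T cells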
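incubation = binding step 1.5 h, 37 °C, antibody labelling 20 min, ice | test system = 2C mouse CD8+ T cells | read-out basis = percent CD8+ FL2 mean versus row control | controls = Peptide-free naked vesicles (low) and QL9 vesicles with 0.7% DMSO vehicle (high) | detection = flow cytometry of vesicle-bound cells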
MC4R antag cAMP: MC4R antagonists of cAMP signaling, primary screen, cell-based, TR-FRET, antagonist arm of biased-ligand search. actives 0.48% (n = 360,000). Melanocortin receptor 4 (Homo sapiens), P32245. MC4R-expressing cells, MTII-stimulated cAMP, LANCE TR-FRET. AID 540295, 2011. inhibition, % at 6.5 µM;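 active means inhibition above its plate's cutoff, the mean of tested wells on that plate plus 3 SD, cut at about 29% in these data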;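 further: 0% = Melanotan II alone and 100% = Melanotan II plus saturating MCL0020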
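System: U2OS cells stably expressing human melanocortin 4 receptor (MC4R). Reagent: Melanotan II challenge after compound preincubation. Doses: 6.5 µM. Times: 30-min compound, 1-h challenge, 1-h detection, room temperature. Measured by: TR-FRET with Eu-cAMP and labeled anti-cAMP, 671 nm. Replicates: singlicate.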
Granule exo inh: LAMP-1 surface exposure blockers, TALL-104 cells – cell-based, flow cytometry, MLPCN library, primary screen. inhibition, % at 10 µM. actives 0.66% (n = 360,000). TALL-104 LAMP-1 surface exposure; cells stimulated with thapsigargin and PMA;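 active means inhibition above about 55%, limit read from the data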
MC4R barr agon: MC4R agonists recruiting beta-arrestin, primary screen, cell-based, luminescence, agonist arm of biased-ligand search; Melanocortin receptor 4 (Homo sapiens), P32245; U2OS MC4R beta-arrestin complementation; percent of melanotan II response, DMSO zero; activation, % at 8.9 µM; actives 0.98% (n = 360,000); AID 540308, 2011;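 active means activation above a per-plate cutoff, the mean activation of sample wells on that plate plus 3 SD, cut at about 8% in these data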
EP2 antag: human EP2 receptor antagonists, primary screen, TR-FRET cAMP, C6 glioma cells | actives 0.52% (n = 260,000) | inhibition, % at 25 µM | Prostaglandin E2 receptor EP2 subtype (Homo sapiens), P43116 | AID 1422, 2008 | C6 glioma cells expressing human EP2; cells stimulated with saturating PGE2;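 active means percent inhibition above 40 after rounding to a whole number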;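 further: rat C6 glioma host cells with rolipram phosphodiesterase inhibitor present; the protocol text gives 20 µM as final concentration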
Target sequence (P43116 whole entry, looked up): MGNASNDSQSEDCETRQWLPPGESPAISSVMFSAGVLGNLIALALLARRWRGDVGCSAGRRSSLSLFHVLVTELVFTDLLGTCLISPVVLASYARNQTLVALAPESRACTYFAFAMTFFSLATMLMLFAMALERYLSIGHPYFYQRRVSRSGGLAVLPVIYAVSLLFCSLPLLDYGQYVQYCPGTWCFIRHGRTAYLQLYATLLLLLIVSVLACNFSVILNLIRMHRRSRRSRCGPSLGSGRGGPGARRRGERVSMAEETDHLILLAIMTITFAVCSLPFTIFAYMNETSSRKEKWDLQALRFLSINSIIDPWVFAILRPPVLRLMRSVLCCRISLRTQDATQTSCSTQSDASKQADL
EP2 mod: EP2 receptor modulators, cAMP readout, primary screen, cell-based, HTRF cAMP, PGE2 stimulation; Prostaglandin E2 receptor EP2 subtype (Homo sapiens), P43116; EP2-expressing cells, cAMP HTRF FRET, PGE2 co-stimulation; induction, % at 25 µM; actives 0.83% (n = 260,000); AID 940, 2007;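 active means compounds whose cAMP rise, as percent of the full-agonist control response, exceeds 60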;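 further: rat C6 glioma line stably carrying human EP2 under a CMV promoter; the protocol text gives 20 µM as final concentration; 100% = response of wells given 1 µM PGE2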
Active calls of the source: *; ! = not confirmed by another sample.

What do the screens show for `Cc1c(C(c2ccc(C(=O)O)cc2)c2c(C)n(C)n(-c3ccccc3)c2=O)c(=O)n(-c2ccccc2)n1C`?
T cell HTS: 196; MC4R antag cAMP: 12; Granule exo inh: -4; MC4R barr agon: 1

How did CC(=O)[C@@]1(N=Nc2ccc(S(N)(=O)=O)cc2)CCOC1=O do in these assays?
EP2 antag: 116*; EP2 mod: -31

How did Oc1ccccc1CNc1ccc(Br)cn1 do in these assays?
T cell HTS: 531; MC4R antag cAMP: -4; Granule exo inh: 3; MC4R barr agon: 49*; EP2 antag: 3; EP2 mod: -4

Results for COc1cc(CNCCc2c[nH]c3ccccc23)ccc1OCc1ccccc1F ?
T cell HTS: 186; MC4R antag cAMP: -4; Granule exo inh: -3; MC4R barr agon: 0; EP2 antag: 3; EP2 mod: -4

How did COc1ccc(-n2c(SCC(=O)NCC3CCCO3)nc3n[nH]c(C)c3c2=N)cc1 (configuration not stated) do in these assays?
T cell HTS: 177; MC4R antag cAMP: 4; Granule exo inh: -4; MC4R barr agon: 0; EP2 antag: 9; EP2 mod: 25

Results for CCOc1ccc(S(=O)(=O)N2CCOCC2)cc1NC(=O)CSCC(=O)Nc1ccc(C)cc1 ?
T cell HTS: 145; MC4R antag cAMP: 6; Granule exo inh: 2; MC4R barr agon: -1

Results for CC1(C)OC1COc1c2ccoc2cc2oc(=O)ccc12 (configuration not stated) ?
T cell HTS: 320; MC4R antag cAMP: 0; Granule exo inh: 80*; MC4R barr agon: -3; EP2 antag: 8; EP2 mod: 20

What do the screens show for `CCc1nc(SCC(=O)N2CCCCCC2)c2ccccc2n1`?
EP2 antag: 13; EP2 mod: 30

Results for Cc1ccc(-c2nc3cc(N)ccc3o2)c(C)c1 ?
T cell HTS: 202; MC4R antag cAMP: -1; Granule exo inh: -1; MC4R barr agon: 0; EP2 antag: 41*; EP2 mod: 5

Results for Cc1ccc(NC(=O)Cc2ncon2)cc1Cl ?
T cell HTS: 160; MC4R antag cAMP: 10; Granule exo inh: -8; MC4R barr agon: 0; EP2 antag: 11; EP2 mod: -15

How did COc1ccccc1CN1[C@@H](CC(C)=O)c2cc(C(F)(F)F)ccc2S1(=O)=O do in these assays?
T cell HTS: 428; MC4R antag cAMP: 9; Granule exo inh: 2; MC4R barr agon: -1; EP2 antag: 3

What do the screens show for `CN(C)C[C@@H](O)c1ccc(Cl)c2ccccc12`?
EP2 antag: 47*; EP2 mod: -26

Results for O=C(O)c1c[nH]c(=S)n1-c1ccc(F)cc1 ?
T cell HTS: 398; MC4R antag cAMP: -4; Granule exo inh: 0; MC4R barr agon: -1; EP2 antag: 17; EP2 mod: 24

How did CCOC(=O)c1sc2ncn(/N=C/c3ccc(O)c(OC)c3)c(=O)c2c1C do in these assays?
T cell HTS: 297; MC4R antag cAMP: 18; Granule exo inh: 105*; MC4R barr agon: 2; EP2 antag: 7; EP2 mod: 58

What do the screens show for `CCCn1c(=O)c(C(=O)NCCCCl)c(O)c2ccccc21`?
EP2 antag: 19; EP2 mod: 70*

How did C#CCOCCOCCOCCNc1nc(N2CCN(C(=O)CCCCCCCCCCNC(=O)[C@H]([C@@H](C)CC)n3cc(CCCCCN)nn3)CC2)nc(N2CCN(C(=O)CCCCCCCCCCNC(=O)[C@H]([C@@H](C)CC)n3cc(CCCCN=C(N)N)nn3)CC2)n1 do in these assays?
T cell HTS: 534; MC4R antag cAMP: 57*; Granule exo inh: 0; MC4R barr agon: -1

What do the screens show for `COc1ccc(/C=N\NC(=O)COc2ccc(C(C)(C)C)cc2)cc1Cn1nc(C)cc1C`?
T cell HTS: 200; MC4R antag cAMP: 4; Granule exo inh: 0; MC4R barr agon: 22*; EP2 antag: 9; EP2 mod: 3

What do the screens show for `CC(=O)c1c(C)[nH]c(C(=O)OC2CCOC2=O)c1C` (configuration not stated)?
T cell HTS: 0; MC4R antag cAMP: 16; Granule exo inh: -2; MC4R barr agon: 0; EP2 antag: 12; EP2 mod: 19

How did Cc1cc(Br)c(NC(=O)c2c(-c3c(Cl)cccc3Cl)noc2C)c(Br)c1 do in these assays?
T cell HTS: 26*; MC4R antag cAMP: 14; Granule exo inh: -1; MC4R barr agon: -1; EP2 antag: 15; EP2 mod: 13

Results for N#CC1=C(S)N=C(N)C(c2nc(-c3ccccc3)cs2)C12CCCC2 (configuration not stated) ?
T cell HTS: 186; MC4R antag cAMP: -2; Granule exo inh: 70*; MC4R barr agon: -1; EP2 antag: 10; EP2 mod: -11

How did O=C(Nc1ccc2nc(-c3ccccc3)oc2c1)c1ccco1 do in these assays?
T cell HTS: 400; MC4R antag cAMP: 12; Granule exo inh: 3; MC4R barr agon: 1; EP2 antag: 42*!; EP2 mod: -39

How did CC(C)C[C@@H](CN1CCC[C@@H]1CN1C(=S)NC[C@@H]1Cc1ccccc1)N1C[C@H](Cc2ccc(O)cc2)N(CC2CCCCC2)C1=S do in these assays?
Granule exo inh: 2

How did CCc1cccc(C)c1NC(=O)CCCC(=O)O do in these assays?
T cell HTS: 290; MC4R antag cAMP: -3; Granule exo inh: 2; MC4R barr agon: 1; EP2 antag: 17; EP2 mod: 13

Results for O=C(O)CCn1cc(/C=C/C(=O)c2ccc(Cl)cc2)c(-c2ccc(Br)cc2)n1 ?
T cell HTS: 274; MC4R antag cAMP: 35*; Granule exo inh: 6; MC4R barr agon: -1; EP2 antag: 13; EP2 mod: -7

Results for Nc1nc2c(ncn2[C@@H]2CC[C@@H](CO)O2)c(=O)n1C(=O)c1ccccc1 ?
EP2 antag: 57*; EP2 mod: -4

What do the screens show for `Cc1nc(SCc2ccccc2)nc2c1CCCC2`?
EP2 antag: 13; EP2 mod: 54

What do the screens show for `COc1ccc2c(c1OC)C(=O)OC2Nc1nc(-c2cc3cc([N+](=O)[O-])ccc3oc2=O)cs1` (configuration not stated)?
T cell HTS: 198; MC4R antag cAMP: -18; Granule exo inh: 3; MC4R barr agon: -3; EP2 antag: 7; EP2 mod: -3

Results for N#Cc1c(NC(=O)c2ccccc2Cl)n(Cc2ccccc2)c2nc3ccccc3nc12 ?
T cell HTS: 619; MC4R antag cAMP: 12; Granule exo inh: 104*; MC4R barr agon: 0; EP2 antag: 24; EP2 mod: 17
